ChEMBL document CHEMBL1156779, “Biotin derivatives carrying two chelating DOTA units. Synthesis, in vitro evaluation of biotinidases resistance, avidin binding, and radiolabeling tests” (J Med Chem, 2010)

Legend:
[1] = Displacement of HABA from avidin at 31 uM
Outline: (§1)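 HABA competition in cuvettes. HABA/avidin complex formed at final avidin 7.6 μM and […], then competitors added at various concentrations. Absorbance read at 500 nm. Triplicate runs. % inhibition computed from absorbance with competitor against absorbance without competitor, each corrected for the blank without HABA/Av complex.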

[2] = Displacement of HABA from avidin; outline: as §1
[3] = Binding affinity to avidin by thermal stability study
Outline: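 Far-UV CD of avidin/ligand complexes. Thermal unfolding followed by the fall in dichroic signal at 225 nm over 25-95 °C. Settings: bandwidth 1 nm, response 0.5 s, data pitch 1 °C, slope 10 °C/min. Full spectrum (195-260 nm) recorded every 5 °C increment, each spectrum an average of three. Inflection point of the melting curve taken as the read-out.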

Serum = assay: Stability in normal mouse serum after 2 hrs; format: ADME, cell-free
Outline: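 Freshly collected normal mouse serum (50 μL) used as biotinidase source, mixed with sample and brought to 500 μL in 100 mM sodium acetate pH 5.5. Incubated at 37 °C for up to 2 h. Aliquots taken before and after incubation, diluted 10-fold in 0.08% TFA, then analysed by C18 RP-HPLC-ESI-MS (2-60% B over 20 min, 0.2 mL/min) for release of free biotin and recovery of parent.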

| Structure (SMILES) | inhibition [1] [%] | Activity [2] | Stability [3] [°C] | Stability (Serum) |
| --- | --- | --- | --- | --- |
| O=C(O)CN1CCN(CC(=O)O)CCN(CC(=O)NCCCCCCN(CCCCCCNC(=O)CN2CCN(CC(=O)O)CCN(CC(=O)O)CCN(CC(=O)O)CC2)CC(=O)NCCCCCCNCCCCC[C@@H]2SC[C@@H]3NC(=O)N[C@@H]32)CCN(CC(=O)O)CC1 | 64 | Dose-dependent effect | – | – |
| O=C(O)CN1CCN(CC(=O)O)CCN(CC(=O)NCCCN(CCCNC(=O)CN2CCN(CC(=O)O)CCN(CC(=O)O)CCN(CC(=O)O)CC2)CC(=O)NCCCCCCNCCCCC[C@@H]2SC[C@@H]3NC(=O)N[C@@H]32)CCN(CC(=O)O)CC1 | 66 | Dose-dependent effect | 90 | – |
| O=C(O)CN1CCN(CC(=O)O)CCN(CC(=O)NCCCN(CCCNC(=O)CN2CCN(CC(=O)O)CCN(CC(=O)O)CCN(CC(=O)O)CC2)CC(=O)Nc2ccc(C(=O)NCCCCC(NC(=O)CCCC[C@@H]3SC[C@@H]4NC(=O)N[C@@H]43)C(=O)O)cc2)CCN(CC(=O)O)CC1 (stereo partly drawn) | 97 | Dose-dependent effect | > 95 | Stable |
| O=C(O)CN1CCN(CC(=O)O)CCN(CC(=O)NCCCN(CCCNC(=O)CN2CCN(CC(=O)O)CCN(CC(=O)O)CCN(CC(=O)O)CC2)CC(=O)NCCCCC(NC(=O)CCCC[C@@H]2SC[C@@H]3NC(=O)N[C@@H]32)C(=O)O)CCN(CC(=O)O)CC1 (stereo partly drawn) | 95 | Dose-dependent effect | > 95 | – |
| O=C(O)CCCC[C@@H]1SC[C@@H]2NC(=O)N[C@@H]21 | 100 | – | – | – |
